The source of these data is ChEMBL document CHEMBL1124898, “Novel agents effective against solid tumors: the diarylsulfonylureas. Synthesis, activities, and analysis of quantitative structure-activity relationships” (J Med Chem, 1990).

Structures are written as SMILES. ≈ marks a conversion by molar mass, not a printed value. Bounds are passed on as bounds.

The nature of assay [1]: Antitumor activity in vivo against the 6C3HED lymphosarcoma dosed for 10 days at 270 mg/kg. In kind it is functional. The settings on record: Mus musculus, 192 h, in the assay text read “8 days” for “10 days”. Summed up:
(§1)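 Tumor fragments (about 1–2 mm) implanted sc via trochar into a subaxillary site of syngeneic mice (C3H, C57BL/6, Balb/C or DBA/2) or Holtz rats. Groups were 7–10 randomized animals. Compound was suspended in 2.5% Emulphor in 0.9% saline and given orally by gavage or ip, usually from the day after implantation. Tumor volume versus untreated controls was measured one day after the final dose and reported as % inhibition. Scoring bands: +++ 95–100%, ++ 80–94%.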

The next assay deals with CCRF-CEM. Description: Concentration required to inhibit growth of CCRF-CEM cells in culture for 72 hr to 50% of control growth. In kind it is functional, cell-based. The settings on record: Homo sapiens.
A short description of assay [2]: Antitumor activity in vivo against the 6C3HED lymphosarcoma dosed for 10 days at 300 mg/kg (intraperitoneal dosing for 8 days). It is filed as functional. The settings on record: Mus musculus, ip. The method, boiled down:
as §1

A short description of assay [3]: Antitumor activity in vivo against the 6C3HED lymphosarcoma, dosed for 8 days at 300 mg/kg. The settings on record: Mus musculus, 192 h.
A short description of assay [4]: Antitumor activity in vivo against the 6C3HED lymphosarcoma dosed for 10 days at 1600 mg/kg (intraperitoneal dosing for 8 days). It is filed as functional. The following applies: Mus musculus, ip. Summed up:
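Solid tumor fragments of about 1–2 mm were implanted sc by trochar into the subaxillary site of syngeneic mice. Treatment began the day after implantation. Compound was suspended in 2.5% Emulphor in 0.9% saline and given ip. Groups had 7–10 randomized animals. Percent inhibition of growth was scored from tumor volume versus controls one day after the final dose.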

Assay [5] concerns CA-755. Put plainly: Antitumor activity in vivo expressed as percent of inhibition in CA-755-mammary adenocarcinoma tumor cell line. It is filed as functional, Mus musculus. The method, boiled down:
as §1

Assay [6] deals with 6C3HED. Description: Antitumor activity in vivo expressed as percent of inhibition in 6C3HED-lymphosarcoma tumor cell line. In kind it is functional, Mus musculus. The method, boiled down:
as §1

For assay [7], the system named is Lewis lung carcinoma cell line. Description: Antitumor activity in vivo expressed as percent of inhibition in Lewis-lung carcinoma cell line. In kind it is functional, Mus musculus. The method, boiled down:
as §1

For assay [8], the system named is Colon 26. Description: Antitumor activity in vivo expressed as percent of inhibition in C-26-colon carcinoma cell line. It is filed as functional, Mus musculus. The method, boiled down: as §1
Another assay concerns P1534J. Put plainly: Antitumor activity in vivo expressed as percent of inhibition in P1534J-lymphatic leukemia cell line. It is filed as functional, Mus musculus.
Assay [9] relates to M-5 (Mus musculus). Description: Antitumor activity in vivo expressed as percent of inhibition in M-5-ovarian carcinoma cell line.
Assay [10] has as its system Rattus norvegicus. Description: Antitumor activity in vivo expressed as percent of inhibition in Yoshida-sarcoma (rat) cell line. It is filed as functional. The method, boiled down: as §1
In assay [11] the test system is X5563. Put plainly: Antitumor activity in vivo expressed as percent of inhibition in X5563-plasma cell myeloma cell line. In kind it is functional, Mus musculus. The method, boiled down:
as §1

The next assay concerns L1210. Description: Antitumor activity in vivo and the activity was determined as percent increase in life span determined against L1210V-lymphocytic leukemia tumor cell lines. It is filed as functional, Mus musculus. The method, boiled down:
(§2)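 The ascites tumor inoculum of 1 × 10^6 cells was given ip to DBA/2 mice, and treatment started the next day. Compound was suspended in 2.5% Emulphor in 0.9% saline. Groups had 7–10 animals. %ILS = (MDD treated − MDD control)/MDD control × 100. Deaths before the control median day of death were counted as toxic. Values are optimal from at least two experiments.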

Assay [12] concerns C3H. Description: Antitumor activity in vivo expressed as percent of inhibition in C3H-mammary adenocarcinoma cell line. It is filed as functional, Mus musculus. The method, boiled down:
as §1

For assay [13], the system named is P388. Description: Antitumor activity in vivo and the activity was determined as percent increase in life span determined against P388-lymphocytic leukemia tumor cell lines. It is filed as functional, Mus musculus. The method, boiled down: as §2
For assay [14], the system named is B16. Put plainly: Antitumor activity in vivo expressed as percent of inhibition in B-16-melanoma […] cell line. It is filed as functional, Mus musculus. Summed up:
as §1

Assay [15] concerns Rattus norvegicus. Put plainly: Hypoglycemic activity expressed as (Maximum reduction in blood glucose in mg/dL relative to predosing glucose level)/(time in hours at which maximum reduction occurred). In kind it is functional. The method, boiled down: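 Fed male Sprague-Dawley rats (175–200 g), four per compound, received a single oral gavage dose of 200 mg/kg suspended in 5% acacia. Tail blood was sampled before dosing and at 1, 2, 3 and 5 h, and glucose was measured by glucose oxidase/peroxidase colorimetry. Each rat served as its own control. Value = maximum fall from predose glucose (mg/dL) divided by the hour at which that maximum occurred.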

Assay [16] concerns M-5 (Mus musculus). Put plainly: Antitumor activity in vivo expressed as percent of inhibition in M-5-ovarian carcinoma cell line; 95-100% inhibition.
Assay [17] concerns P388. Description: Antitumor activity in vivo and the activity was determined as percent increase in life span determined against P388-lymphocytic leukemia tumor cell lines; 50-99 %. It is filed as functional, Mus musculus. The method, boiled down:
as §2

For assay [18], the system named is Colon 26. Description: Antitumor activity in vivo expressed as percent of inhibition in C-26-colon carcinoma cell line; 95-100% inhibition. In kind it is functional, Mus musculus. Summed up:
as §1

Assay [19] has as its system CA-755. Description: Antitumor activity in vivo expressed as percent of inhibition in CA-755-mammary adenocarcinoma tumor cell line; 95-100% inhibition. It is filed as functional, Mus musculus. Summed up: as §1
A further assay deals with M109. Put plainly: Antitumor activity in vivo expressed as percent of inhibition in Madison-lung carcinoma cell line; 80-94% inhibition. It is filed as functional, Mus musculus. The method, boiled down: as §1
Assay [20] has as its system X5563. Put plainly: Antitumor activity in vivo expressed as percent of inhibition in X5563-plasma cell myeloma cell line; 60-79 % inhibition. In kind it is functional, Mus musculus. Summed up:
as §1

For assay [21], the system named is 6C3HED. Description: Antitumor activity in vivo expressed as percent of inhibition in 6C3HED-lymphosarcoma tumor cell line; 95-100% inhibition. It is filed as functional, Mus musculus. The method, boiled down: as §1
Assay [22] concerns B16. Description: Antitumor activity in vivo expressed as percent of inhibition in B-16-melanoma (solid) cell line. In kind it is functional, Mus musculus. Summed up: as §1
Assay [23] deals with C3H. Description: Antitumor activity in vivo expressed as percent of inhibition in C3H-mammary adenocarcinoma cell line; 95-100% inhibition. It is filed as functional, Mus musculus. Summed up: as §1
Assay [24] can be described thus: Antitumor activity in vivo against the 6C3HED lymphosarcoma dosed for 10 days at 600 mg/kg. The following applies: Mus musculus, 192 h, in the assay text read “dosed for 8 days” for “dosed for 10 days”. It is filed as functional. The method, boiled down: as §1

For the compound `O=C(Nc1cccc(C(F)(F)F)c1)NS(=O)(=O)c1ccc([N+](=O)[O-])cc1`, testing at 270 mg/kg in assay [1] gave an inhibition in vivo of 20%. In addition, the IC50 (as a rule, the concentration that inhibits the measured activity by half) in the assay on CCRF-CEM is over 20 mg/L.

Consider `O=C(NC(=O)c1ccccc1)Nc1ccc(Cl)cc1`, for which the inhibition in vivo (usually the percentage by which the read-out fell short of the control) at 300 mg/kg in assay [2] came out at 0%; in [3], 7%. The compound also came in with an IC50 with CCRF-CEM of over 20 mg/L.

For the compound `O=C(NC(=O)c1c(F)cccc1F)Nc1ccc(Cl)cc1` [DIFLUBENZURON], in assay [3], the inhibition in vivo at 300 mg/kg turned out to be 6%. In assay [4], this compound gave an inhibition in vivo at 1600 mg/kg of 33%. The compound also came in with a half-inhibitory concentration (IC50) in the assay with CCRF-CEM of over 20 mg/L.

Consider `Cc1ccc(S(=O)(=O)NC(=O)Nc2ccc(Cl)cc2)cc1` [LY-181984], for which the Inhibition (as a rule, the relative decrease from the control value, in per cent) in the assay with CA-755 [5] is listed as 100%; with 6C3HED [6], 100%; in assay [7], under 60%; with Colon 26 [8], 94%; in the assay on P1534J, 100%; in the assay on M-5 (Mus musculus) [9], 100%. In addition, the Inhibition was 79% in the assay on Rattus norvegicus [10], 94% in the assay with X5563 [11], 94% in the assay with C3H [12] and 79% in the assay with B16 [14]. Testing at 300 mg/kg in assay [3] gave an inhibition in vivo of 100%. The Increase in life-span in the assay with L1210 and in the assay on P388 [13] was under 50% in each case. Besides, in the assay with CCRF-CEM, the IC50 came out at 8.9 mg/L (≈ 27.4 µM).

As to `O=C(Nc1ccc(Cl)cc1)NS(=O)(=O)c1ccc2c(c1)CCC2` [SULOFENUR], the Ratio in the assay on Rattus norvegicus [15] turned out to be 0. For the same compound, the Inhibition in the assay with M-5 (Mus musculus) [16] is listed as 100%; in assay [7] it was under 60%; with Colon 26 [18], 100%; in the assay with CA-755 [19], 100%; in the assay on M109, 94%; in the assay with X5563 [20], 79%. Moreover, the Inhibition with 6C3HED [21] is 100%; in the assay on B16 [22], under 60%; with C3H [23], 100%. Further, the Increase in life-span in the assay with P388 [17] worked out at 99%. The compound further registered an inhibition in vivo at 300 mg/kg in assay [3] of 100%. Further, 11.2 mg/L (≈ 31.9 µM) corresponded to half-maximal inhibition with CCRF-CEM (IC50).

Take `CCCCNC(=O)NS(=O)(=O)c1ccc(C)cc1` [TOLBUTAMIDE]: at 600 mg/kg the inhibition in vivo in [24] was 45%.
